Laboratory results as given in ChEMBL document CHEMBL1149092, “Studies on pyrrolopyrimidines as selective inhibitors of multidrug-resistance-associated protein in multidrug resistance” (J Med Chem, 2004).

Assays:
[1] = biological target: ATP-dependent translocase ABCB1 (Mus musculus, UniProt P06795); assay: Inhibitory activity against mouse transporter Pgp (P-glycoprotein) expressed in EMT6/AR1.0 cell line
In short: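 Accumulation protocol run as for MRP1, but in the Pgp-expressing murine mammary carcinoma EMT6/AR1.0 subline. IC50 is the mean of at least three experiments.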

[2] = biological target: Multidrug resistance-associated protein 1 (Homo sapiens, UniProt P33527); assay: Inhibitory activity against human transporter MRP1 (Multidrug resistance associated protein 1) expressed in COR.L23/R cell line
Multidrug resistance-associated protein 1, sequence (P33527 whole entry): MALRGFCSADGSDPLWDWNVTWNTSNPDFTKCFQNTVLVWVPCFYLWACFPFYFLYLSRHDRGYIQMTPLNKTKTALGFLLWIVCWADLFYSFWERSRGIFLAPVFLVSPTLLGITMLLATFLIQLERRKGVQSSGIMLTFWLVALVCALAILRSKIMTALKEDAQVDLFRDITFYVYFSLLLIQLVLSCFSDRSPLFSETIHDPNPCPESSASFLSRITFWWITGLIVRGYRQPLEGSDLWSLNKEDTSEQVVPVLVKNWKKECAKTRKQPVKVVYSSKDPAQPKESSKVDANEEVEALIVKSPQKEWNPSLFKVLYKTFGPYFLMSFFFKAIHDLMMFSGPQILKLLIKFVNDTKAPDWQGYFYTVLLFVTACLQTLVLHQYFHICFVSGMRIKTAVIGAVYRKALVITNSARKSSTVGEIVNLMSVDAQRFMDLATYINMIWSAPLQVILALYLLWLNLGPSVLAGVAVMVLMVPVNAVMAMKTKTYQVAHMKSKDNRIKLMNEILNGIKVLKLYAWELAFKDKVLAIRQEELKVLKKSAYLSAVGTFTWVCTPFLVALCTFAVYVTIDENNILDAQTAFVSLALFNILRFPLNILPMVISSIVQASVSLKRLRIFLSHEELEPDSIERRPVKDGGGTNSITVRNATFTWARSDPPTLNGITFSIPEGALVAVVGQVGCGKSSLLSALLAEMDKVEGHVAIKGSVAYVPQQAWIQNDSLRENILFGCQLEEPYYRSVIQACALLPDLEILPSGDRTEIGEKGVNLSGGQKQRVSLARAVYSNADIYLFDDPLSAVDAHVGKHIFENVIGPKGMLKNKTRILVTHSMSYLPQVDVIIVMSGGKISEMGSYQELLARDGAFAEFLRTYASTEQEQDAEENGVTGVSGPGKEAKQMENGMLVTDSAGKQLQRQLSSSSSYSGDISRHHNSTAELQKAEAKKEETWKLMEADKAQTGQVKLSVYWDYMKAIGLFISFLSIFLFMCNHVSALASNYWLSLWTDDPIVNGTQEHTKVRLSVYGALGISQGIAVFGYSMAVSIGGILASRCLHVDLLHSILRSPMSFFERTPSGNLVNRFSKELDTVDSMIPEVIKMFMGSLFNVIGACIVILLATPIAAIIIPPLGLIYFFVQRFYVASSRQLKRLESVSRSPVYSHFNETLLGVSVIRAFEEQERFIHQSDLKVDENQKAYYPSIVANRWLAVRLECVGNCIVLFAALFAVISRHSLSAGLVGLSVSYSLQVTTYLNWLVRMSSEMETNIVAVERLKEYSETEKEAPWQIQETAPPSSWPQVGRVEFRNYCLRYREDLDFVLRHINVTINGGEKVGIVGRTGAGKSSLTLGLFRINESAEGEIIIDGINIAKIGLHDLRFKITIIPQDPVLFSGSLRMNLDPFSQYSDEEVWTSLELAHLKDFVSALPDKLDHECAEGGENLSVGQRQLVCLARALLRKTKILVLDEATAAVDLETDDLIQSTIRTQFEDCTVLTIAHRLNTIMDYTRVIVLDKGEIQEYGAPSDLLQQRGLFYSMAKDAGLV
In short: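 Tritiated daunomycin (0.3 μCi/mL) accumulation in COR.L23/R cells (MRP-expressing human NSCLC MDR subline), seeded 48 h before the assay. Cells were washed and cell-associated radioactivity measured. 100% accumulation was set with 100 μM verapamil.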

[3] = (§1) Area under curve when injected intravenously in BALB/C mice at a dose of 20 mg/kg; type: ADME, organism-based; design: dose 20 mg/kg, route intravenous; settings: BALB/C, mouse, in vivo, iv
In short: (§2)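 Female Balb/c mice, three to four per time point, were dosed iv, ip or po at 20–50 mg/kg. Blood was taken by cardiac puncture under anesthesia from 0.03 to 24 h. Plasma was methanol-extracted and analysed by HPLC. AUC (linear/log trapezoidal) and t1/2 were derived by noncompartmental analysis.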

Cytochrome P450 3A4 = Cytochrome P450 3A4 (Homo sapiens, UniProt P08684); assay: Inhibitory concentration to inhibit MRP1 in CYP 3A4 assay
Cytochrome P450 3A4, sequence (P08684 whole entry): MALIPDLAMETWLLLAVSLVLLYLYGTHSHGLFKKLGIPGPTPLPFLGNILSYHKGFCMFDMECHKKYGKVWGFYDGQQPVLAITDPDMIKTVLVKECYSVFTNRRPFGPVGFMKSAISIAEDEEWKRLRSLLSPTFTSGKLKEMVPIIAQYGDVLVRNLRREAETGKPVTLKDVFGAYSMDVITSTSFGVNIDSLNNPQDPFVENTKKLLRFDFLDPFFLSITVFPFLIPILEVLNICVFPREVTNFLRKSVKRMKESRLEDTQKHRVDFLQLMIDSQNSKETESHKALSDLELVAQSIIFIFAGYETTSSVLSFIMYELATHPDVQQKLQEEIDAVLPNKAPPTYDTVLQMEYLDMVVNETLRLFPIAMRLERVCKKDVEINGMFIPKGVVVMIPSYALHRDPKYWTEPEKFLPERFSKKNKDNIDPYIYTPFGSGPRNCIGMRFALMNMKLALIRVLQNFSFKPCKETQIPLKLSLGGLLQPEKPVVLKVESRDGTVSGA

[4] = (§3) Maximal plasma concentration in BALB/C mice after 20 mg/kg intravenous dose; type: ADME, organism-based; design: dose 20 mg/kg, route intravenous; settings: BALB/C, mouse, plasma; in short: as §2
[5] = (§4) Half life in BALB/C mice at the dose of 20 mg/kg by i.v. administration; type: ADME, organism-based; design: dose 20 mg/kg, route intravenous; settings: mouse, in vivo, iv; in short: as §2
[6] = Bioavailability in mouse (BALB/C) (dose 20 mg/kg i.p.); settings: in vivo, ip
[7] = Bioavailability in mouse (BALB/C) (dose 50 mg/kg p.o.); settings: in vivo, po
[8] = Area under curve when injected perorally in BALB/C mice at a dose of 50 mg/kg; type: ADME, organism-based; design: dose 50 mg/kg, route oral; settings: mouse, in vivo, po; in short: as §2
[9] = Area under curve when injected intraperitoneally in BALB/C mice at a dose of 20 mg/kg; type: ADME, organism-based; design: dose 20 mg/kg, route intraperitoneal; settings: mouse, in vivo, ip; in short: as §2
[10] = Maximal plasma concentration in BALB/C mice after 20 mg/kg intraperitoneal dose; type: ADME, organism-based; design: dose 20 mg/kg, route intraperitoneal; settings: mouse, ip; in short: as §2
[11] = Maximal plasma concentration in BALB/C mice after 50 mg/kg oral dose; type: ADME, organism-based; design: dose 50 mg/kg, route oral; settings: mouse; in short: as §2
[12] = Half life in BALB/C mice at the dose of 50 mg/kg by p.o. administration; settings: mouse, in vivo, po
[13] = Half life in BALB/C mice at the dose of 20 mg/kg by i.p. administration; type: ADME, organism-based; design: dose 20 mg/kg, route intraperitoneal; settings: mouse, in vivo, ip; in short: as §2
Mus musculus [14] = assay: as §1; type: ADME, organism-based; design: dose 20 mg/kg, route intravenous; settings: in vivo, iv; in short: as §2
Mus musculus [15] = assay: as §3; type: ADME, organism-based; design: dose 20 mg/kg, route intravenous; settings: in vivo; in short: as §2
Mus musculus [16] = assay: as §4; type: ADME, organism-based; design: dose 20 mg/kg, route intravenous; settings: in vivo, iv; in short: as §2
[17] = Half life in BALB/C mice at the dose of 50 mg/kg by i.p. administration; type: ADME, organism-based; design: dose 50 mg/kg, route intraperitoneal; settings: mouse, in vivo, ip; in short: as §2
[18] = Half life in BALB/C mice at the dose of 50 mg/kg by p.o. administration; type: ADME, organism-based; design: dose 50 mg/kg, route oral; settings: mouse, in vivo, po; in short: as §2

ATP-dependent translocase ABCB1, sequence (P06795 whole entry): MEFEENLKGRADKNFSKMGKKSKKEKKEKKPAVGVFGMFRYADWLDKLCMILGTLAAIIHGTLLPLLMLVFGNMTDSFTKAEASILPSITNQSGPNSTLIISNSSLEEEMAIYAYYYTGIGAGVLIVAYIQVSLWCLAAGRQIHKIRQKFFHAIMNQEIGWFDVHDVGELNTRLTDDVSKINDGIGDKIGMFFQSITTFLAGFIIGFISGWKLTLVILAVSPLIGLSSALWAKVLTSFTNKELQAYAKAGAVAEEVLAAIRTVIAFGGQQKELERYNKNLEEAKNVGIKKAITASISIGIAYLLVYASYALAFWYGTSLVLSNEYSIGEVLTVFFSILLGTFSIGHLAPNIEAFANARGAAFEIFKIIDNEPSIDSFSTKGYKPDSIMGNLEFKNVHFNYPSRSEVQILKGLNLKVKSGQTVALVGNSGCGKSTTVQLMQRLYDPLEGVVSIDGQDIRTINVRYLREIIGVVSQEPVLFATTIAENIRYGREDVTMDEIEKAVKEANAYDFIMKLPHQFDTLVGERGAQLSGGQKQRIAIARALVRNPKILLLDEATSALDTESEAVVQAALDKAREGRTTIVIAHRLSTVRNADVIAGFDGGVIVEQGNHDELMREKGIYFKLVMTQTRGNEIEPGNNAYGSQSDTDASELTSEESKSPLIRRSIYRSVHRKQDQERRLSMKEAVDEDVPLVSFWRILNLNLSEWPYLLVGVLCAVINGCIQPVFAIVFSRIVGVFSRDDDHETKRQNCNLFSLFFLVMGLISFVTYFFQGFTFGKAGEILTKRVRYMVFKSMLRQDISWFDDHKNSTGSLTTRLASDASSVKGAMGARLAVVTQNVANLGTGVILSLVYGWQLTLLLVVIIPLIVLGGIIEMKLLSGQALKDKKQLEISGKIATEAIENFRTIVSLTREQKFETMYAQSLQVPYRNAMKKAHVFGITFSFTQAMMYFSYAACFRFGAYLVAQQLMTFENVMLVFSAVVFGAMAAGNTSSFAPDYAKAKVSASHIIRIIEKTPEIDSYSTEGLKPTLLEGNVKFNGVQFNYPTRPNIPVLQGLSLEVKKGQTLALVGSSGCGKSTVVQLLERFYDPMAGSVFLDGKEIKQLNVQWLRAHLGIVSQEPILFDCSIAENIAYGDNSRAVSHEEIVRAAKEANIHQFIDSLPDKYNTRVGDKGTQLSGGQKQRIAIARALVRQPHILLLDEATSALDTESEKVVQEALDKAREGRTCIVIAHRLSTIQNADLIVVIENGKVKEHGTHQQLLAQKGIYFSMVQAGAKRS

Structure (SMILES) | IC50 [1] [µM] | IC50 [2] [µM] | further results
COc1cccc(CCN2CCN(c3ncnc4c(C#N)c5n(c34)CCCC5)CC2)c1 | 16.2 | 2.3 | 
O=C(NCc1ccccn1)c1c2n(c3c(N4CCN(CCc5ccc(F)c(F)c5)CC4)ncnc13)CCCC2 | 3.4 | 0.061 | AUC [3]: 7380 ng·h/mL; IC50 (Cytochrome P450 3A4): 30.1 µM; Cmax [4]: 11.4 µM; half-life ([5]; BALB/C): 2.5 h
COc1ccc(CCN2CCN(c3ncnc4c(C#N)c5n(c34)CCCC5)CC2)cc1 |  | > 50 | 
NC(=O)c1c2n(c3c(N4CCN(CCc5ccc(F)c(F)c5)CC4)ncnc13)CCCC2 | > 50 | 0.138 | bioavailability [6]: 52%; AUC [3]: 25000 ng·h/mL; bioavailability [7]: 71.6%; IC50 (Cytochrome P450 3A4): 45.8 µM; AUC [8]: 44900 ng·h/mL; Cmax [4]: 28 µM; half-life [5]: 1.47 h; AUC [9]: 13100 ng·h/mL; Cmax [10]: 4.43 µM; Cmax [11]: 8.37 µM; half-life [12]: 6.86 h; half-life [13]: 6.35 h
N#Cc1c2n(c3c(N4CCN(CCc5ccc(F)c(F)c5)CC4)nc(-c4ccncc4)nc13)CCCC2 | 1.31 | 0.105 | 
N#Cc1c2n(c3c(N4CCN(CCCc5ccccc5)CC4)ncnc13)CCCC2 | 13 | 7.35 | 
N#Cc1c2n(c3c(N4CCN(CCc5ccc(F)c(F)c5)CC4)ncnc13)CCCC2 | 10.5 | 0.229 | 
Cc1nc(-c2c3n(c4c(N5CCN(CCc6ccccc6)CC5)ncnc24)CCCC3)sc1C | 6 | 0.533 | 
N#Cc1c2n(c3c(N4CCN(CCc5ccccc5[N+](=O)[O-])CC4)ncnc13)CCCC2 | > 50 | 1.41 | 
COc1cccc(CNC(=O)c2c3n(c4c(N5CCN(CCc6ccc(F)c(F)c6)CC5)ncnc24)CCCC3)c1OC | 3.7 | 0.043 | AUC (Mus musculus [14]): 12000 ng·h/mL; IC50 (Cytochrome P450 3A4): 2.44 µM; Cmax (Mus musculus [15]): 4 µM; T1/2 (Mus musculus [16]): 0.8 h
N#Cc1c2n(c3c(N4CCN(CCc5ccc([N+](=O)[O-])cc5)CC4)ncnc13)CCCC2 | 12.9 | 0.523 | 
N#Cc1c2n(c3c(N4CCN(CCc5cccc([N+](=O)[O-])c5)CC4)ncnc13)CCCC2 | 9.67 | 0.41 | 
CCC(=O)c1c2n(c3c(N4CCN(CCc5ccccc5)CC4)ncnc13)CCCC2 | > 50 | 2.8 | 
N#Cc1c2n(c3c(N4CCN(CCc5ccccc5)CC4)nc(-c4ccccc4)nc13)CCCC2 | 5 | 0.715 | 
N#Cc1c2n(c3c(N4CCN(CCc5ccccc5Cl)CC4)ncnc13)CCCC2 | 10.6 | 0.955 | 
N#Cc1c2n(c3c(NS(=O)(=O)Cc4ccccc4)ncnc13)CCCC2 | 5.4 | 20.9 | 
CN(CCc1ccccc1)c1ncnc2c(C#N)c3n(c12)CCCC3 | 33 | 9 | 
Cc1ccccc1-c1nc(N2CCN(CCc3ccc(F)c(F)c3)CC2)c2c(n1)c(C#N)c1n2CCCC1 | 18 | 0.62 | 

Structure (SMILES) | IC50 [1] [µM] | IC50 [2] [µM] | further results
N#Cc1c2n(c3c(N4CCN(CCc5ccccc5)CC4)nc(I)nc13)CCCC2 | 13 | 0.887 | 
N#Cc1c2n(c3c(N4CCN(CC(=O)c5ccccc5)CC4)ncnc13)CCCC2 | 23 | 1.85 | 
N#Cc1c2n(c3c(NCCN4CCc5ccccc5C4)ncnc13)CCCC2 | > 50 | 6.35 | 
N#Cc1c2n(c3c(N4CCN(CCc5c[nH]c6ccccc56)CC4)ncnc13)CCCC2 | 5.82 | 0.6 | 
N#Cc1c2n(c3c(N4CCN(CCc5cccc(Cl)c5)CC4)ncnc13)CCCC2 | 17.9 | 0.92 | 
N#Cc1c2n(c3c(N4CCN(CCc5ccccc5)CC4)ncnc13)CCCC2 | 9.63 | 0.69 | 
O=C(Nc1cccnc1)c1c2n(c3c(N4CCN(CCc5ccc(F)c(F)c5)CC4)ncnc13)CCCC2 | 4.95 |  | bioavailability [6]: 45.6%; AUC [3]: 40600 ng·h/mL; bioavailability [7]: 55.5%; half-life [17]: 4.48 h; AUC [8]: 56400 ng·h/mL; Cmax [4]: 24.5 µM; half-life [5]: 6.72 h; half-life [18]: 3.75 h; Cmax [11]: 14.3 µM
COC(=O)c1c2n(c3c(N4CCN(CCc5ccccc5)CC4)ncnc13)CCCC2 | 16.5 | 0.91 | 
N#Cc1c2n(c3c(SCc4ccc(Cl)cc4)ncnc13)CCCCC2 |  | 3.9 | 
O=C(c1ccccc1)c1c2n(c3c(N4CCN(CCc5ccccc5)CC4)ncnc13)CCCC2 | 10.7 | 1.37 | 
c1ccc(CCN2CCN(c3ncnc4c(-c5ncccn5)c5n(c34)CCCC5)CC2)cc1 | > 50 | 0.675 | 
N#Cc1c2n(c3c(N4CCN(CCc5ccc(Cl)cc5)CC4)ncnc13)CCCC2 | 9.2 | 0.399 | 
N#Cc1c2n(c3c(NCCc4ccccc4)ncnc13)CCCC2 | 16 | 6.3 | 
N#Cc1c2n(c3c(N4CCN(CCc5ccc(F)c(F)c5)CC4)nc(-c4cccnc4)nc13)CCCC2 |  | 0.218 | 
CC(=O)Nc1ccc(-c2nc(N3CCN(CCc4ccccc4)CC3)c3c(n2)c(C#N)c2n3CCCC2)cc1 | 23.7 | 0.57 | 
Cc1nc(-c2c3n(c4c(N5CCN(CCc6ccccc6)CC5)ncnc24)CCCC3)no1 | 3.7 | 0.65 | 
N#Cc1c2n(c3c(N4CCN(S(=O)(=O)Cc5ccccc5)CC4)ncnc13)CCCC2 | 14 | 6.65 | 
CCNC(=O)c1c2n(c3c(N4CCN(CCc5ccc(F)c(F)c5)CC4)ncnc13)CCCC2 | 4.79 |  | bioavailability [6]: 85%; AUC [3]: 16900 ng·h/mL; bioavailability [7]: 50%; AUC [8]: 21100 ng·h/mL; Cmax [4]: 18.3 µM; half-life [5]: 2.3 h; AUC [9]: 14600 ng·h/mL; Cmax [10]: 7.34 µM; half-life [18]: 7.9 h; Cmax [11]: 5.73 µM; half-life [13]: 1.84 h
